Reference: article PMC3458512 (Organic & biomolecular chemistry, 2012)

Columns and labels:
[1] = molecular target: T. cruzi farnesyl pyrophosphate synthase (TcFPPS) (Trypanosoma cruzi, UniProt Q8WS26); assay: TcFPPS enzymatic activity inhibition assay; format: biochemical; conditions: read-out: IC50 TcFPPS; recombinant enzyme
[2] = molecular target: T. gondii farnesyl pyrophosphate synthase (TgFPPS) (Toxoplasma gondii, UniProt Q197X6); format: biochemical; conditions: read-out: IC50 TgFPPS
T. gondii tachyzoites = T. gondii tachyzoites growth assay; format: cell-based, Toxoplasma gondii; conditions: read-out: IC50 T. gondii tachyzoites; growth inhibition of tachyzoites
T. cruzi amastigotes = T. cruzi amastigotes assay; format: cell-based, Trypanosoma cruzi
How it was run: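 Vero cells gamma-irradiated (2,000 Rads), seeded at 3.4 × 10^4/well in RPMI + 10% FBS, overnight at 35 °C, 7% CO2. Infected 5 h with 3.4 × 10^5 tdTomato-expressing CL-strain trypomastigotes/well, washed, then serial test compound dilutions in quadruplicate. Controls were uninfected, drug-only and untreated-infected wells, plus benznidazole reference at 3.5 and 1.5 μM. Fluorescence read day 3 post-infection; IC50 by non-linear regression.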

T. cruzi = conditions: in vivo; cited from earlier work

## O=P(O)(O)C(F)P(=O)(O)O [Compound 35, 1-(Fluoromethylene)-1,1-bisphosphonic acid]
[1]
  IC50: > 1 µM
[2]
  IC50: > 10 µM
T. gondii tachyzoites
  IC50: > 10 µM

## CC(F)(P(=O)(O)O)P(=O)(O)O [Compound 36, 1-(Fluoroethylidene)-1,1-bisphosphonic acid]
[1]
  IC50: > 1 µM
[2]
  IC50: > 10 µM
T. gondii tachyzoites
  IC50: > 10 µM

## CCC(F)(P(=O)(O)O)P(=O)(O)O [Compound 37, 1-(Fluoro-n-propylidene)-1,1-bisphosphophonic acid]
[1]
  IC50: > 1 µM
[2]
  IC50: > 10 µM
T. gondii tachyzoites
  IC50: > 10 µM

## CCCC(F)(P(=O)(O)O)P(=O)(O)O [Compound 38, 1-(Fluoro-n-butylidene)-1,1-bisphosphonic acid]
[1]
  IC50: > 1 µM
[2]
  IC50: > 10 µM
T. gondii tachyzoites
  IC50: > 10 µM

## CCCCC(F)(P(=O)(O)O)P(=O)(O)O [Compound 39, 1-(Fluoro-n-pentylidene)-1,1-bisphosphonic]
[1]
  IC50: > 1 µM
[2]
  IC50: 3.42 ± 1.67 µM
T. gondii tachyzoites
  IC50: > 10 µM

## CCCCCC(F)(P(=O)(O)O)P(=O)(O)O [Compound 40, 1-(Fluoro-n-hexylidene)-1,1-bisphosphonic acid]
[1]
  IC50: > 1 µM
[2]
  IC50: 0.16 ± 0.078 µM
T. gondii tachyzoites
  IC50: > 10 µM

## CCCCCCC(F)(P(=O)(O)O)P(=O)(O)O [Compound 41, 1-(Fluoro-n-heptylidene)-1,1-bisphosphonic acid]
[1]
  IC50: > 1 µM
[2]
  IC50: 0.241 ± 0.12 µM
T. gondii tachyzoites
  IC50: > 10 µM

## CCCCCCCC(F)(P(=O)(O)O)P(=O)(O)O [Compound 42, 1-(Fluoro-n-octylidene)-1,1-bisphosphonic acid]
[1]
  IC50: > 1 µM
[2]
  IC50: 0.616 ± 0.259 µM
T. gondii tachyzoites
  IC50: > 10 µM

## CCCCCCCCC(F)(P(=O)(O)O)P(=O)(O)O [Compound 43, 1-(Fluoro-n-nonylidene)-1,1-bisphosphonic acid]
[1]
  IC50: > 1 µM
[2]
  IC50: 0.035 ± 0.019 µM
T. cruzi amastigotes; at 10 μM
  growth inhibition of T. cruzi intracellular amastigotes: 13% at 10 μM
T. gondii tachyzoites
  IC50: 2.67 µM

## CCCCCCCCCC(F)(P(=O)(O)O)P(=O)(O)O [Compound 44, 1-(Fluoro-n-decylidene)-1,1-bisphosphonic acid]
[1]
  IC50: > 1 µM
[2]
  IC50: 0.06 ± 0.006 µM
T. gondii tachyzoites
  IC50: > 10 µM

## O=P(O)(O)C(O)(Cc1cccnc1)P(=O)(O)O [Risedronate, risedronate]
T. cruzi
  survival of T. cruzi-infected mice: significantly increase survival

## O=C(Cn1ccnc1[N+](=O)[O-])NCc1ccccc1 [benznidazole, reference compound]
T. cruzi amastigotes; Trypanosoma cruzi, Vero, 72 h, read-out: IC50 T. cruzi amastigotes
  IC50: 2.77 ± 0.488 µM
